Only some compounds are listed: those with a hit (about 3.1% of all), similar ones and a draw of the others.
VIM-2 inh = blocks Pseudomonas aeruginosa VIM-2 metallo-beta-lactamase | purified VIM-2, nitrocefin hydrolysis, epi-absorbance fluorescence | inhibition, % at 5.6 µM | 0.89% of 290,000 active | AID 1527;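 active = inhibition above the mean of all tested compounds plus 3 SD, cutoff set per screening run, cut at about 7.5% in these data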;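 note: red hydrolysis product quenches plate fluorescence so inhibitors raise well fluorescence; 0% = enzyme with DMSO and 100% = DMSO without enzyme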
HCV core dimer = HCV core protein dimerization inhibition | TR-FRET GST/Flag-core106 dimerization, 1536-well | inhibition, % at 5 µM | 0.33% of 300,000 active;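 active = inhibition above the mean of all tested compounds plus 3 SD, set per screening campaign, cut at about 45% in these data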
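Assay system: Tagged HCV core106 pair (GST and Flag) | Buffer or medium: KF-containing HEPES buffer, pH 7.45, DTT, CHAPS, BSA | Also added: Eu donor and XL665 acceptor anti-tag antibodies | Dosing: One concentration, 5 µM, in 0.5% DMSO | Timing: 4 h at 22.5 °C | Technique: TR-FRET 671 and 617 nm emission | Repeats: Singlicate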
PHOSPHO1 block = inhibitors of human PHOSPHO1 phosphatase | recombinant PHOSPHO1, absorbance phosphatase assay | 1.1% of 290,000 active | Q8TCT1 | inhibition, % at 13.3 µM; in the data active = inhibition above about 60%
Target sequence (Q8TCT1 whole entry, looked up): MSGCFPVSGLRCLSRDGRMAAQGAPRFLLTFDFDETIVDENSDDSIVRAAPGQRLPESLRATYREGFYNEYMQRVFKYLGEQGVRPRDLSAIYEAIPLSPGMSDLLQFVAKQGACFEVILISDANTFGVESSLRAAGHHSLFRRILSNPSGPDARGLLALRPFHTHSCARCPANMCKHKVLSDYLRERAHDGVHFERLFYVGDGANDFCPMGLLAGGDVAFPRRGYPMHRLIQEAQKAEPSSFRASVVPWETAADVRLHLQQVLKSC
IMP-1 inh = blocks Pseudomonas aeruginosa IMP-1 metallo-beta-lactamase; 0.45% of 290,000 active; AID 1556; purified IMP-1, nitrocefin hydrolysis, epi-absorbance fluorescence; inhibition, % at 5.6 µM;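 active = inhibition above the mean plus 3 SD of all compounds in the same screening run, cut at about 4.5% in these data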;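 note: 0% = IMP-1 with DMSO and 100% = DMSO wells lacking enzyme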
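Assay system: purified recombinant IMP-1 beta-lactamase. Input: IMP-1 0.2 nM before substrate addition. Buffer or medium: Zinc- and detergent-supplemented HEPES buffer, pH 7.1. Schedule: 25 °C, 15 min preincubation, 25 min reaction. Signal: Epi-absorbance fluorescence, 480 nm excitation, 530 nm emission. Evaluation: percent inhibition from optical density relative to buffer-blank wells.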
NS3 helicase inh = inhibitors of Hepatitis C virus NS3 helicase | NS3 helicase DNA unwinding, Cy5 molecular beacon fluorescence | inhibition, % at 10.9 µM | 0.56% of 290,000 active | AID 1800;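 active = inhibition above the mean of all tested compounds plus 3 SD, set per campaign, cut at about 35% in these data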;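 note: 0% = DMSO wells and 100% = thioflavine S control wells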
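System: HCV NS3 helicase fragment; control set: DMSO and thioflavine S; technique: Cy5 fluorescence at 0 and 60 min, beacon hairpin quenching; reagent: beacon DNA duplex substrate plus ATP; replicates: singlicate; schedule: 1 h reaction at 25 °C, ATP-initiated; medium: MOPS buffer pH 6.5 with MgCl2, DTT, Tween20, BSA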
SUMO HTRF inh = SUMOylation inhibition; P63279; HTRF SUMOylation assay, SAE1/SAE2 + UBC9, in vitro; 0.36% of 290,000 active; inhibition, % at 35 µM; in the data active = inhibition above about 50%, passing the limit was not always enough
NS3 hel confirm = HCV NS3 helicase inhibition, confirmation assay. shares compounds with NS3 helicase inh. 31% of 1,600 active. NS3 helicase DNA unwinding, Cy5 molecular beacon fluorescence. inhibition, % at 10.9 µM;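 active = inhibition above the mean of all tested compounds plus 3 SD, cutoff set per campaign, cut at about 36% in these data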
FID counter trip = counter-screen for HCV NS3 helicase inhibitors: DNA intercalator displacement; shares compounds with NS3 helicase inh; DNA fluorescent intercalator displacement, fluorescence; inhibition, % at 7.9 µM; 4% of 1,600 active; AID 1945; in the data active = inhibition above about 37%;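 note: 0% = vehicle and 100% = reference compound; higher means more displacement of ethidium bromide from the DNA hairpin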
An asterisk follows results filed as active; nt = no result shown.

SMILES | VIM-2 inh | HCV core dimer | PHOSPHO1 block | IMP-1 inh | NS3 helicase inh | SUMO HTRF inh | NS3 hel confirm | FID counter trip
COCCn1c(-c2ccc(OC)cc2)cnc1SCC(=O)Nc1cccc2ccccc12 | -2 | 6 | 25 | -4 | 47* | 19 | -16 | -41
COc1cc(C2C(C(=O)c3cccs3)=C(O)C(=O)N2c2cc(C)on2)ccc1O (stereo unspecified) | 5 | 2 | 34 | 1 | 45* | 22 | -3 | 37*
O=c1[nH][nH]c2c(N=Cc3ccccc3O)ccc(F)c12 | 0 | nt | 46 | 0 | 53* | 66* | 18 | 24
CC(CN1CCN(C)CC1)OC(=O)c1cccc(F)c1 (stereo unspecified) | -1 | -1 | 24 | 0 | -2 | -9 | nt | nt
COc1ccc(C(NC(=O)/C=C\c2ccco2)c2ccc(OC)c(OC)c2)cc1 (stereo unspecified) | -4 | 8 | 21 | -1 | 37* | 23 | -10 | -35
Cc1cccc2cc(CN(CCCN(C)C)C(=S)NCCc3ccccc3)c(=O)[nH]c12 | -1 | -5 | 41 | 0 | -44 | -4 | nt | nt
CCOc1cc(Cl)c(S(=O)(=O)NCc2cccnc2)cc1Cl | 0 | 1 | 13 | 1 | 2 | -2 | nt | nt
O=C(O)c1ccc(-c2ccc(/C=c3/sc4nc5ccccc5n4c3=O)o2)cc1Cl | 5 | 10 | 31 | -2 | 63* | 30 | 60* | 24
COc1cc(/C=N/Nc2ccc(Cl)c(C(=O)O)c2)ccc1OC(=O)c1ccco1 | 5 | -2 | -60 | -1 | 38* | -7 | 65* | -12
CCOc1ccccc1Nc1nc(-c2sc(NC(=O)c3ccco3)nc2C)cs1 | -1 | 4 | 50 | -4 | 5 | -5 | nt | nt
CC(=O)Nc1ccc(NS(=O)(=O)c2c(Cl)cccc2Cl)cc1 | -2 | 2 | 20 | -3 | 2 | 27 | nt | nt

Compound activity from PubChem.
